# Compound activity deposited in PubChem by Broad Institute.
# CFTR F508del cor – CFTR F508del correction in bronchial cells | CFBE cells, YFP halide quenching; stimulated with forskolin plus potentiator P3; % fluorescence drop versus neutral controls | activity (quench increase), % at 7.58 µM | 350,000 tested, 0.36% active | AID 720511;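 active = mean added fluorescence quench of at least 8% versus neutral control, with both replicates also reaching 8%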;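 note: cells transiently co-express mutant CFTR-F508del with the halide-sensitive YFP; corrector assay measuring rescue of mutant channel to the surface after 24 h compound exposure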
# DENV2 CPE rescue – DENV2-induced cell death inhibition. 350,000 tested, 1.7% active. AID 651640. CPE inhibition, % at 9.99 µM. DENV2-infected cells, cytopathic effect rescue, plate reader; in the data active = CPE inhibition above about 20%, passing the limit was not always enough; tested in BHK-21 cells;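 note: 0% = median of neutral control wells and 100% = median of positive control wells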
# ERAP1 inh – blocks human ERAP1 aminopeptidase activity | recombinant ERAP1, Leu-AMC fluorescence, 60 min | inhibition, % at 10.7 µM | 340,000 tested, 0.15% active | Q9NZ08;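 active = mean replicate inhibition of at least 30%, or all replicates individually reaching that 30% level; inactive = mean below 30% and not every replicate reaching it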;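 note: 0% = neutral control wells and 100% = L-leucinethiol positive control wells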
# miR122 inh – miR-122 inhibition in Huh7 cells; Huh7 miR-122 Renilla luciferase sensor, 48 h; neutral wells = 0, positive control = 100; AID 602342; activation (reporter increase), % at 12.5 µM; 340,000 tested, 0.3% active;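 active = mean replicate activation score at least 90 and every replicate individually at or above 90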;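 note: higher luciferase means less miR-122 activity so hits act as miR-122 inhibitors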
# GSIS activator – GLuc luminescence reporter in INS-1E cells, primary screen for activators of glucose-dependent secretion of insulin; 370,000 tested, 0.61% active; AID 743287; activation, % at 16.6 µM; INS-1E GLuc reporter insulin secretion, 2-3 h;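 active = lowest replicate activation of at least 40%, so every replicate reaches that level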;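 note: 0% = median of neutral control wells and 100% = median of IBMX positive control wells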
# E-selectin induc – E-selectin induction on HUVECs; P16581; HUVEC E-selectin immunofluorescence imaging; normalized: neutral wells 0, TNF-alpha wells 100; activation, % at 7.58 µM; 260,000 tested, 0.37% active; AID 686992;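 active = mean E-selectin-positive cell signal at least 10% of the positive control, reached in at least 60% of replicates, without over 20% cell loss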
# Target sequence (P16581 whole entry, looked up): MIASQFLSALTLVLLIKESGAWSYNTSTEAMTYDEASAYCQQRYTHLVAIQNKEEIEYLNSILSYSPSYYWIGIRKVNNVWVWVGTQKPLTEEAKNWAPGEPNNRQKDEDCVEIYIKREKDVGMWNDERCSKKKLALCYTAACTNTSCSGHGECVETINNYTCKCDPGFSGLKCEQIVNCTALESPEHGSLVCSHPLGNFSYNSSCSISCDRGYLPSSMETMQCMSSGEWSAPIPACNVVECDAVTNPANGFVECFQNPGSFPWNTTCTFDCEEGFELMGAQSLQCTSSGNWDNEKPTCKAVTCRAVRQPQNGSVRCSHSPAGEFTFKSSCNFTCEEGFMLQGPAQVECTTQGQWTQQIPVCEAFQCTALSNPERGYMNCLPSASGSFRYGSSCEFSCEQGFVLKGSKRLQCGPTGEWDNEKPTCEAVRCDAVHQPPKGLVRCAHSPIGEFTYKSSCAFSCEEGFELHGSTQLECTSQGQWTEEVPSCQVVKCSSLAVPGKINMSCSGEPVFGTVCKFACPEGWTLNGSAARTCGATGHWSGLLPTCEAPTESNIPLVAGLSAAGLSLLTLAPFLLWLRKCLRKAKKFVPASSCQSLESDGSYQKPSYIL
#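 material = human umbilical vein endothelial cells (HUVEC), E-selectin induction | quantity = 3,000 cells/well | medium = EGM-2 growth medium on 0.1% gelatin-coated wells | technique = immunofluorescence imaging | read-out basis = % PE-positive cells | control set = TNF-alpha positive control, DMSO neutral control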
# * = called active by the depositor; u = inconclusive; x = no result shown; [ ] = remark or other dose. Rows were chosen to be rich in hits. Some 2.6% of all compounds tested hit in one or more screens of this group.
SMILES,CFTR F508del cor,DENV2 CPE rescue,ERAP1 inh,miR122 inh,GSIS activator,E-selectin induc
O=S(=O)(NCc1ccc(F)cc1)c1ccccc1Br,-2,31*,x,54,-9,0
CN(C)C(=O)[C@@H]1[C@@H](CO)[C@@H]2Cn3c(ccc(-c4ccncc4)c3=O)[C@H]1N2CC1CC1,x,17,3,x,-4,0
C[C@H]1CN([C@@H](C)CO)C(=O)Cc2cc(NC(=O)Nc3ccc(C(F)(F)F)cc3)ccc2O[C@H]1CN(C)S(=O)(=O)c1ccccc1,11*,-8,0,-20[16.7 µM],-33,x
C[C@H](CO)N1C[C@H](C)[C@@H](CN(C)S(=O)(=O)c2ccc(Cl)cc2)Oc2ccc(NS(=O)(=O)c3ccc(F)cc3)cc2CC1=O,1,u,x,-1[16.7 µM],-21,59*
CCCc1nnc2n1N=C(c1ccc(OC)c(OC)c1)CS2,4,-3,1,-7,106*,x
Cc1cc2ccccc2cc1C(=O)c1ccccc1,-6,3,1,-1,-7,0
OC[C@H]1[C@@H]2c3ccccc3NC[C@@H]2N1CC1CCOCC1,-2,22*,-4,0[16.7 µM],6,0
COc1ccc2c3c(n(C)c2c1)[C@H](CO)N(C(=O)CC1CC1)CC31CCN(C(=O)C2CC2)CC1,-3,3,0,x,6,0
COc1cc(OC)c2c3c(c(C4CCCCC4)nc2c1)CCCC3,-4,4,x,-2,0,2
COc1ccc(OCc2nnc3n2N=C(c2ccc(C)cc2)CS3)cc1,2,-15,-3,x,5,x
O=C1C(=Cc2cccn2-c2ccccc2)C(=O)c2ccccc21,x,x,x,8,72*,-3
Cc1cccc(NC(=O)CN2CCN(C(=O)c3cc(C4CC4)nn3-c3ccccc3)CC2)c1C,2,62*,-1,0,x,0
CCN1CCN(C(=O)c2ccc(CN(c3ccccc3)S(=O)(=O)c3ccccc3)cc2)CC1,x,x,-1,5,x,0
Cc1ccccc1-c1ccc([C@@H]2[C@@H](CO)N3CCCCN(C(=O)c4cccnc4)C[C@H]23)cc1,-1,49*,1,4[16.7 µM],-1,0
COc1ccccc1CN1CC[C@H]2[C@H](CO)Nc3ccc(C#Cc4ccccc4)cc3[C@H]21,1,-33,-1,-10[16.7 µM],-18,0
O=C(CCNC(=O)N1CC(=O)Nc2ccccc21)NCc1ccc(F)cc1,-1,-6,-1,1,-14,x
Cc1ccc(NC(=O)Nc2ccc3c(c2)C(=O)N(C)[C@@H]2CC[C@@H](CC(=O)O)O[C@H]2CO3)cc1,0,-7,1,-3[16.7 µM],14,0
CC(C)n1c(=O)[nH][nH]c1=S,-2,-1,85*,-1,-6,x
CCCNc1cc(C)oc(=O)c1C(=O)CCC,x,x,x,-3,88*,x
O=C(Nc1ccccc1)N1CCCCN2[C@@H](CO)[C@H](c3ccc(C#Cc4ccccc4)cc3)[C@@H]2C1,8.1*,5,1,-16[16.7 µM],-29,2
CC(=O)OC1CCC2C3CCC4=CC(=O)CCC4(C)C3CCC2(C)[C@]1(C)O (stereo partly drawn),1,106*,-2,x,5,0
C[C@@H]1CN([C@H](C)CO)C(=O)Cc2cc(NC(=O)CCC(F)(F)F)ccc2O[C@H]1CN(C)C(=O)Nc1ccc(F)cc1,1,u,0,0[16.7 µM],14,3
CN(C(=O)[C@@H](Cc1ccccc1)NC(=O)[C@H]1O[C@@H](n2ccc(=O)[nH]c2=O)[C@H](O)[C@@H]1O)C1CCCCC1,-1,-5,-2,x,x,0
Cc1ccccc1-c1ccc2c(c1)O[C@@H](CN(C)C(=O)Nc1ccc(F)cc1)[C@@H](C)CN([C@@H](C)CO)S2(=O)=O,1,0,-2,-38[16.7 µM],-22,0
